Test results published in ChEMBL document CHEMBL1127737, “Characterization of two taxol photoaffinity analogues bearing azide and benzophenone-related photoreactive substituents in the A-ring side chain” (1994).

How the values were obtained:
[1] = Relative initial slope of the compound; type: functional
Summary of the method: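 Calf brain microtubule protein, purified by two cycles of temperature-dependent assembly-disassembly. Assembly ran in 0.1 M MES, 1 mM EGTA, MgCl2 and 3 M glycerol, pH 6.6, at 35 °C and was followed by turbidity at 350 nm. Assembly extent and initial slope were expressed relative to taxol. DMSO vehicle was at most 1% final.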

J774 = assay: Concentration that inhibits the cell division by 50% after 72 h; type: functional; settings: Mus musculus, J774, 72 h; read-out: ED50 (the source's name)
Summary of the method: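 J774.2 murine macrophage-like cells (3×10^5 per 60-mm plate) incubated with a range of compound concentrations; viable cell number counted by Coulter counter after 72 h. ED50 taken as the concentration inhibiting cell division by 50%. Compounds dissolved in DMSO, final DMSO at most 0.2%.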

Tubulin (Bos taurus) = assay: Effect of compound on assembly property of microtubule protein. 1.5 mg/mL MTP + 15 uM compound

Question: What does the source list for `CC(=O)O[C@H]1C(=O)[C@@]2(C)[C@H]([C@H](OC(=O)c3ccccc3)[C@]3(O)C[C@H](OC(=O)[C@H](O)[C@@H](NC(=O)c4ccc(N=[N+]=[N-])cc4)c4ccccc4)C(C)=C1C3(C)C)[C@]1(OC(C)=O)CO[C@@H]1C[C@@H]2O`?
Answer: Relative initial slope [1]: 84; EC50 (J774): 280 nM

Question: What does the source list for `CC(=O)O[C@H]1C(=O)[C@@]2(C)[C@H]([C@H](OC(=O)c3ccccc3)[C@]3(O)C[C@H](OC(=O)[C@H](O)C(NC(=O)c4ccc(C(=O)c5ccccc5)cc4)c4ccccc4)C(C)=C1C3(C)C)[C@]1(OC(C)=O)CO[C@@H]1C[C@@H]2O` (stereo not given in full)?
Answer: Relative initial slope [1]: 15; EC50 (J774): 1500 nM; Assembly (Tubulin (Bos taurus)): 39%

Question: What does the source list for `Nc1nc2c(ncn2[C@@H]2O[C@H](COP(=O)(O)OP(=O)(O)OP(=O)(O)O)[C@@H](O)[C@H]2O)c(=O)[nH]1` [GUANOSINE TRIPHOSPHATE]?
Answer: Relative initial slope [1]: 65; Assembly (Tubulin (Bos taurus)): 70%

Question: With `CC(=O)O[C@H]1C(=O)[C@@]2(C)[C@H]([C@H](OC(=O)c3ccccc3)[C@]3(O)C[C@H](OC(=O)[C@H](O)[C@@H](NC(=O)c4ccccc4)c4ccccc4)C(C)=C1C3(C)C)[C@]1(OC(C)=O)CO[C@@H]1C[C@@H]2O` [PACLITAXEL] as the compound, how does the Relative initial slope [1] read?
Answer: 100

Question: And the EC50 (J774)?
Answer: 90 nM

Question: What about the Assembly (Tubulin (Bos taurus)) of the same compound?
Answer: 100%
